Experimental data reported in ChEMBL document CHEMBL5058577, “EUbOPEN Chemogenomics Library 2 (Multiplex)” (2022).

System: HEK-293T
Assay: Multiplex assay against HEK293T
Assay type: toxicity, cell-based
Conditions: human
Method in brief: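 Tubulin, mitochondrial-mass and membrane-permeability phenotypes are per cents of healthy-nucleus cells. Cells were gated by CellPathfinder machine learning into Hoechst high-intensity objects or normal cells, normal cells into healthy, pyknosed or fragmented nuclei, and pyknosed cells into mitotic or apoptotic. Before that, live cells stained at seeding with Hoechst33342, BioTracker Green Microtubule Cytoskeleton Dye, MitoTracker Red and Annexin V Alexa Fluor 680 were imaged on a CQ1 microscope at 37°C and 5% CO2 after compound addition.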

[1] = 12 h, 1 µM, compound concentration 1 uM, replicate 1
[2] = 12 h, 1 µM, compound concentration 1 uM, replicate 2
[3] = 12 h, 10 µM, compound concentration 10 uM, replicate 1
[4] = 12 h, 10 µM, compound concentration 10 uM, replicate 2
[5] = 24 h, 1 µM, compound concentration 1 uM, replicate 1
[6] = 24 h, 1 µM, compound concentration 1 uM, replicate 2
[7] = 24 h, 10 µM, compound concentration 10 uM, replicate 1
[8] = 24 h, 10 µM, compound concentration 10 uM, replicate 2
[9] = 48 h, 1 µM, compound concentration 1 uM, replicate 1
[10] = 48 h, 1 µM, compound concentration 1 uM, replicate 2
[11] = 48 h, 10 µM, compound concentration 10 uM, replicate 1
[12] = 48 h, 10 µM, compound concentration 10 uM, replicate 2

Cc1nn(C)c2nc(NNC(=O)Nc3cc(Cl)nc(Cl)c3)cc(C(C)C)c12
Population Apoptotic (%) [1]: 27%
Population Fragmented Nuclei (%) [1]: 5%
Population Healthy Nuclei (%) [1]: 77%
Population Hoechst High Intensity Objects (%) [1]: 5%
Population Membrane Permeable-Phenotype (%) [1]: 0%
Population Mitochondria Different-Phenotype (%) [1]: 37%
Population Mitotic Cells (%) [1]: 72%
Population Normal (%) [1]: 94%
Population Pyknosed Nuclei (%) [1]: 16%
Population Tubulin-Different-Phenotype (%) [1]: 26%
Total Cell Count [1]: 467
Population Apoptotic (%) [2]: 40%
Population Healthy Nuclei (%) [2]: 81%
Population Hoechst High Intensity Objects (%) [2]: 2%
Population Mitochondria Different-Phenotype (%) [2]: 59%
Population Mitotic Cells (%) [2]: 60%
Population Normal (%) [2]: 97%
Population Pyknosed Nuclei (%) [2]: 13%
Population Tubulin-Different-Phenotype (%) [2]: 25%
Total Cell Count [2]: 383
Population Apoptotic (%) [3]: 55%
Population Fragmented Nuclei (%) [3]: 5%
Population Healthy Nuclei (%) [3]: 61%
Population Hoechst High Intensity Objects (%) [3]: 12%
Population Membrane Permeable-Phenotype (%) [3]: 1%
Population Mitochondria Different-Phenotype (%) [3]: 79%
Population Mitotic Cells (%) [3]: 44%
Population Normal (%) [3]: 88%
Population Pyknosed Nuclei (%) [3]: 32%
Population Tubulin-Different-Phenotype (%) [3]: 80%
Total Cell Count [3]: 300
Population Apoptotic (%) [4]: 46%
Population Fragmented Nuclei (%) [4]: 4%
Population Healthy Nuclei (%) [4]: 74%
Population Hoechst High Intensity Objects (%) [4]: 3%
Population Mitochondria Different-Phenotype (%) [4]: 84%
Population Mitotic Cells (%) [4]: 53%
Population Normal (%) [4]: 96%
Population Pyknosed Nuclei (%) [4]: 21%
Population Tubulin-Different-Phenotype (%) [4]: 75%
Total Cell Count [4]: 396
Population Apoptotic (%) [5]: 31%
Population Fragmented Nuclei (%) [5]: 9%
Population Healthy Nuclei (%) [5]: 78%
Population Hoechst High Intensity Objects (%) [5]: 3%
Population Membrane Permeable-Phenotype (%) [5]: 0%
Population Mitochondria Different-Phenotype (%) [5]: 27%
Population Mitotic Cells (%) [5]: 68%
Population Normal (%) [5]: 96%
Population Pyknosed Nuclei (%) [5]: 11%
Population Tubulin-Different-Phenotype (%) [5]: 20%
Total Cell Count [5]: 608
Population Fragmented Nuclei (%) [6]: 6%
Population Healthy Nuclei (%) [6]: 82%
Population Hoechst High Intensity Objects (%) [6]: 1%
Population Mitochondria Different-Phenotype (%) [6]: 37%
Population Normal (%) [6]: 98%
Population Tubulin-Different-Phenotype (%) [6]: 19%
Total Cell Count [6]: 512
Population Apoptotic (%) [7]: 59%
Population Fragmented Nuclei (%) [7]: 10%
Population Healthy Nuclei (%) [7]: 66%
Population Hoechst High Intensity Objects (%) [7]: 5%
Population Membrane Permeable-Phenotype (%) [7]: 0%
Population Mitochondria Different-Phenotype (%) [7]: 78%
Population Mitotic Cells (%) [7]: 40%
Population Normal (%) [7]: 94%
Population Pyknosed Nuclei (%) [7]: 22%
Population Tubulin-Different-Phenotype (%) [7]: 74%
Total Cell Count [7]: 321
Population Apoptotic (%) [8]: 55%
Population Fragmented Nuclei (%) [8]: 5%
Population Healthy Nuclei (%) [8]: 78%
Population Mitochondria Different-Phenotype (%) [8]: 80%
Population Mitotic Cells (%) [8]: 44%
Population Normal (%) [8]: 95%
Population Pyknosed Nuclei (%) [8]: 16%
Population Tubulin-Different-Phenotype (%) [8]: 69%
Total Cell Count [8]: 440
Population Apoptotic (%) [9]: 27%
Population Fragmented Nuclei (%) [9]: 12%
Population Healthy Nuclei (%) [9]: 78%
Population Hoechst High Intensity Objects (%) [9]: 3%
Population Membrane Permeable-Phenotype (%) [9]: 1%
Population Mitochondria Different-Phenotype (%) [9]: 17%
Population Mitotic Cells (%) [9]: 72%
Population Normal (%) [9]: 96%
Population Pyknosed Nuclei (%) [9]: 9%
Population Tubulin-Different-Phenotype (%) [9]: 16%
Total Cell Count [9]: 912
Population Apoptotic (%) [10]: 18%
Population Fragmented Nuclei (%) [10]: 13%
Population Healthy Nuclei (%) [10]: 81%
Population Hoechst High Intensity Objects (%) [10]: 2%
Population Mitochondria Different-Phenotype (%) [10]: 25%
Population Mitotic Cells (%) [10]: 81%
Population Normal (%) [10]: 97%
Population Pyknosed Nuclei (%) [10]: 5%
Population Tubulin-Different-Phenotype (%) [10]: 19%
Total Cell Count [10]: 748
Population Apoptotic (%) [11]: 62%
Population Fragmented Nuclei (%) [11]: 9%
Population Healthy Nuclei (%) [11]: 72%
Population Hoechst High Intensity Objects (%) [11]: 3%
Population Membrane Permeable-Phenotype (%) [11]: 0%
Population Mitochondria Different-Phenotype (%) [11]: 82%
Population Mitotic Cells (%) [11]: 37%
Population Normal (%) [11]: 96%
Population Pyknosed Nuclei (%) [11]: 18%
Population Tubulin-Different-Phenotype (%) [11]: 78%
Total Cell Count [11]: 387
Population Apoptotic (%) [12]: 45%
Population Healthy Nuclei (%) [12]: 79%
Population Hoechst High Intensity Objects (%) [12]: 4%
Population Mitochondria Different-Phenotype (%) [12]: 71%
Population Mitotic Cells (%) [12]: 55%
Population Normal (%) [12]: 95%
Population Pyknosed Nuclei (%) [12]: 10%
Population Tubulin-Different-Phenotype (%) [12]: 63%
Total Cell Count [12]: 593
